ChEMBL document CHEMBL1135691, “Synthesis of novel N-1 (allyloxymethyl) analogues of 6-benzyl-1-(ethoxymethyl)-5-isopropyluracil (MKC-442, emivirine) with improved activity against HIV-1 and its mutants” (J Med Chem, 2002)
Where “and” joins values, the source holds several entries; their conditions need not be identical. Equal entries are not always repeated. Structures can show the parent of a compound that is named as a salt.

How the values were obtained:
[1] = tested on: Human immunodeficiency virus 1; test: Effective concentration required to achieve 50% inhibition of HIV-1 multiplication in MT-4-infected K103N strain; type: functional; details: read-out: ED50 (the source's name)
How it was run: (§1)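 NNRTI-resistant HIV-1 strains infected MT-4 cells at 0.005 MOI. Cells were cultured with serial compound dilutions in RPMI 1640 with 10% heat-inactivated FCS and antibiotics for 6 days, alongside infected and uninfected no-compound controls. Viral expression was quantified indirectly by MTT assay. EC50 was interpolated from percent-inhibition versus concentration plots. Values are means of three separate experiments.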

[2] = tested on: Human immunodeficiency virus 1; test: (§2) Effective concentration required to achieve 50% inhibition of HIV-1 multiplication in MT-4-infected Y181C strain; type: functional; details: read-out: ED50 (the source's name); how it was run: as §1
[3] = tested on: Human immunodeficiency virus 1; test: as §2; type: functional; details: read-out: ED50 (the source's name); how it was run: as §1; remark: listed apart in the source
MT4 = test: (§3) Cytotoxic dose required to reduce the viability of normal uninfected MT-4 cells by 50%; type: functional, Homo sapiens; details: read-out: CD50 (the source's name)
[4] = tested on: Human immunodeficiency virus 1; test: Effective concentration required to achieve 50% inhibition of HIV-1 multiplication in MT-4-infected Y181C+K103N strain; type: functional; details: read-out: ED50 (the source's name); how it was run: as §1
[5] = tested on: Human immunodeficiency virus 1; test: Inhibition of HIV-1 IIIB replication in MT-4-infected wild type cells.; type: functional; details: read-out: ED50 (the source's name)
How it was run: (§4)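 MT-4 cells infected with wild-type HIV-1 (IIIB, H9-propagated stock, or HxB2 clone) at MOI 0.005 and cultured 6 days in RPMI 1640 with 10% heat-inactivated FCS and compound dilutions. Infected and uninfected controls without compound run in parallel. Virus expression measured indirectly by MTT. EC50 interpolated from inhibition–concentration plots. Mean of three experiments.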

[6] = (§5) Selective index as the ratio of CD50 to that of ED50 against HIV-1 HxB2 strain.; type: functional
How it was run: (§6)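 Ratio of CD50 to ED50. Both values come from 6-day MT-4 MTT assays: uninfected cultures for cytotoxicity, and cultures infected at MOI 0.005 with the named wild-type strain for antiviral effect. Each value was interpolated from inhibition–concentration plots and is the mean of three experiments.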

[7] = tested on: Human immunodeficiency virus 1; test: Effective concentration required to achieve 50% inhibition of HIV-1 multiplication in MT-4-infected wild type cells; type: functional; details: read-out: ED50 (the source's name); how it was run: as §4
[8] = Selective index (CD50 compared to ED50 against HIV-1 IIIB strain).; type: functional; how it was run: as §6
[9] = as §3; type: cell-based, MT4; details: human, read-out: CD50 (the source's name)
[10] = as §5; how it was run: as §6
[11] = Selective index as the ratio of CD50 to that of ED50 against HIV-1 IIIB strain.; how it was run: as §6

| Compound | EC50 [1] [nM] | EC50 [2] [nM] | EC50 [3] [nM] | CC50 (MT4; Homo sapiens, MT4) [nM] | CC50 (MT4) | EC50 [4] [nM] | EC50 [5] [nM] | SI [6] | EC50 [7] [nM] | SI [8] | CC50 [9] [nM] | SI [10] | SI [11] |
| --- | --- | --- | --- | --- | --- | --- | --- | --- | --- | --- | --- | --- | --- |
| CCc1c(Cc2cc(C)cc(C)c2)n(COCC=C(C)C)c(=O)[nH]c1=O | 90 | 340 | 450 | 36000 | 61000 nM | > 100000 | 0.3 | 3.03e+06 | 0.02 | 120000 |  |  |  |
| Cc1ccnc2c1NC(=O)c1cccnc1N2C1CC1 [NEVIRAPINE] | 4300 | > 100000 | 22000 | > 100000 |  | > 100000 | 380 | > 175 | 570 | > 263 |  |  |  |
| C=C(C)COCn1c(Cc2cc(C)cc(C)c2)c(CC)c(=O)[nH]c1=O | 2200 | 360 | 4000 | > 100000 |  | 28000 | 2.5 | > 12500 | 8 | > 40000 |  |  |  |
| C=CCOCn1c(Cc2cccc3ccccc23)c(CC)c(=O)[nH]c1=O |  |  |  | 32000 |  |  | 1000 |  |  | 32 |  |  |  |
| CC(C)=CCOCn1c(Cc2ccccc2)c(C(C)C)c(=O)[nH]c1=O | 3800 | > 100000 | > 100000 | 34000 |  | > 100000 | 30 | 1120 | 30 | 1070 | 32000 |  |  |
| C#CCOCn1c(Cc2ccccc2)c(C(C)C)c(=O)[nH]c1=O |  | > 100000 |  | > 100000 |  | > 100000 | 7 |  |  | > 14300 |  |  |  |
| C=C(C)COCn1c(Cc2cccc3ccccc23)c(CC)c(=O)[nH]c1=O |  |  |  | 35000 |  |  | 1000 |  |  | 35 |  |  |  |
| CC(C)Nc1cccnc1N1CCN(C(=O)c2cc3cc(NS(C)(=O)=O)ccc3[nH]2)CC1 [DELAVIRDINE MESYLATE] | 3000 | > 100000 | 4500 | 42000 | > 42000 nM | > 100000 | 60 | > 221 | 190 | 700 |  |  |  |
| C#CCOCn1c(Cc2cc(C)cc(C)c2)c(CC)c(=O)[nH]c1=O |  | > 100000 |  | > 100000 |  | 3000 | 3 |  |  | > 33300 |  |  |  |
| C=CCOCn1c(Cc2cc(C)cc(C)c2)c(CC)c(=O)[nH]c1=O | 20 | 320 | 70 | 100000 | > 100000 nM | 10000 | 4 | > 5e+06 | 0.02 | 25000 |  |  |  |
| CCc1c(Cc2cccc3ccccc23)n(COCC=C(C)C)c(=O)[nH]c1=O |  |  |  | > 100000 |  |  | 300 |  |  | > 333 |  |  |  |
| O=C1Nc2ccc(Cl)cc2[C@@](C#CC2CC2)(C(F)(F)F)O1 [EFAVIRENZ] | 350 |  | 40 | > 100000 |  | 2700 | 10 |  | 40 |  |  |  |  |
| CC(C)=CCOCn1c(Cc2cc(C)cc(C)c2)c(C(C)C)c(=O)[nH]c1=O |  | 19000 |  | > 100000 |  | 28000 | 0.2 |  |  | > 500000 |  |  |  |
| C=CCOCn1c(Cc2ccccc2)c(C(C)C)c(=O)[nH]c1=O | 900 | 100000 | 3300 | > 100000 |  | > 100000 | 4 | > 33300 | 3 | > 25000 |  |  |  |
| C=C(C)COCn1c(Cc2ccccc2)c(C(C)C)c(=O)[nH]c1=O | > 100000 | > 100000 | > 100000 |  | 40000 nM and > 100000 nM | > 100000 | 280 |  | 50 |  |  | > 2000 | 142 |
| C=C(C)COCn1c(Cc2cc(C)cc(C)c2)c(C(C)C)c(=O)[nH]c1=O |  | 15000 |  | > 100000 |  | 26000 | 0.15 |  |  | > 667000 |  |  |  |
| C=CCOCn1c(Cc2cc(C)cc(C)c2)c(C(C)C)c(=O)[nH]c1=O |  | > 100000 |  | 30000 |  | > 100000 | 0.2 |  |  | 150000 |  |  |  |
